Published values gathered from unrelated publications.
Lines come from different studies, so protocols differ.
CHRM3: Muscarinic acetylcholine receptor M3 (CHRM3, Homo sapiens, UniProt P20309)
SIGMAR1: Sigma non-opioid intracellular receptor 1 (SIGMAR1, Cavia porcellus, UniProt Q60492)
TMEM97: Sigma intracellular receptor 2 (TMEM97, Homo sapiens, UniProt Q5BJF2)
lecB: Fucose-binding lectin PA-IIL (lecB, Pseudomonas aeruginosa, UniProt Q9HYN5)

With `Cc1cc(N2CCNCC2)nc2ccccc12` the Ki was 31.6 µM (CHRM3; ligand displacement, radioligand; cell membranes).
The Ki of `CCN(CC)CCNC(=O)c1ccc(F)cc1` is reported as 8.9 µM (SIGMAR1; ligand displacement, radioligand; cell membranes).
`NC1C(O)C(O)C(O)C1O` (stereo not drawn) has a Ki of 100 µM (Alpha-mannosidase 2 (Drosophila melanogaster, UniProt Q24451); enzyme activity, inhibitor, fluorescence).
`COCCCN1CCN(c2ccccc2OC)CC1` has a Ki of 0.17 µM (Alpha-1D adrenergic receptor (ADRA1D, Homo sapiens, UniProt P25100); cell-free assay).
`Cn1cc(-c2cccc(N3CCc4c(sc5c4CC(C)(C)C5)C3=O)c2CO)cc(Nc2ccncn2)c1=O` has a Ki of 0.548 µM (Ephrin type-A receptor 7 (EPHA7, Homo sapiens, UniProt Q15375); cell-free assay).
`C[C@H](N)Cn1ncc2ccc3c(c21)CCCO3` gave a Ki of 5.57 µM (5-hydroxytryptamine receptor 1B (Htr1b, Rattus norvegicus, UniProt P28564); ligand displacement, radioligand).
`CN(C)CCCN1c2ccccc2CCc2ccc(Cl)cc21` has a Ki of 0.2 µM (TMEM97; ligand displacement, radioligand).
The Ki of `CC(C)C[C@H](NC(=O)CNC(=O)[C@H](C)NC(=O)c1ccc(S(=O)(=O)NC[C@H]2O[C@@H](C)[C@@H](O)[C@@H](O)[C@@H]2O)cc1)C(=O)N[C@@H](C)C(=O)N1CCN(c2cc3c(cc2F)c(=O)c(C(=O)O)cn3C2CC2)CC1` is reported as 1.92 µM (lecB; ligand displacement, FP).
The Ki of `CC(C)[C@]1(O)[C@H](O)[C@@H]2O[C@]23[C@]2(O[C@H]2C[C@H]2C4=C(CC[C@@]23C)C(=O)OC4)[C@@H]1O` is reported as 85 µM (dCTP pyrophosphatase 1 (Homo sapiens, UniProt Q9H773); enzyme activity, inhibitor).
The Ki of `CC1=NC2(CCN(C)CC2)C(=O)N(c2c(C)cccc2C)C1=O` is reported as 0.008 µM (SIGMAR1; cell-free assay).
The Ki of `CN1[C@@H]2CC[C@H]1C[C@@H](OC(c1ccccc1)c1ccccc1)C2` is reported as 0.0637 µM (TMEM97; ligand displacement, radioligand).
For `c1cc(N2CCNCC2)c2cc[nH]c2c1`, the Ki was over 31.6 µM (CHRM3; ligand displacement, radioligand; cell membranes).
For `CCN(CC)CCO[C@H]1CC[C@@]2(C)C(=CC[C@@H]3[C@@H]2CC[C@]2(C)C(=O)CC[C@@H]32)C1`, the Ki was 0.0193 µM (TMEM97; ligand displacement, radioligand).
The Ki of `Cc1ncc(C)n2nc(/C=C/c3nc(N4CCCC4)cc(N4CCOCC4)n3)nc12` is reported as 0.00059 µM (cAMP and cAMP-inhibited cGMP 3',5'-cyclic phosphodiesterase 10A (Pde10a, Rattus norvegicus, UniProt Q9QYJ6); enzyme activity, inhibitor, TR-FRET).
For `COc1cc2c(cc1OC)CN(CCc1ccc(NC(=O)c3cccc4c(=O)c5cccc(OC)c5[nH]c34)cc1)CC2`, the Ki was 0.077 µM (TMEM97; ligand displacement, radioligand).
The Ki of `CC(C)[C@@H](Nc1nc(Cl)nc2c1ncn2[C@H]1[C@H](O)[C@H](O)[C@]2(CN=[N+]=[N-])C[C@H]12)C1CC1` is reported as over 7.3 µM (Alpha-2B adrenergic receptor (ADRA2B, Homo sapiens, UniProt P18089); ligand displacement, radioligand).
For `CN1CCN(C2=Nc3ccccc3Oc3ccc(Cl)cc32)CC1`, the Ki was 3.46 µM (TMEM97; ligand displacement, radioligand).
The Ki of `CC(C)C[C@H](NC(=O)CNC(=O)[C@H](C)NC(=O)c1ccc(S(=O)(=O)NC[C@H]2O[C@@H](C)[C@@H](O)[C@@H](O)[C@@H]2O)cc1)C(=O)N[C@@H](C)C(=O)NC[C@@H]1CCN(c2cc3c(cc2F)c(=O)c(C(=O)O)cn3C2CC2)C1` is reported as 1.76 µM (lecB; ligand displacement, FP).
